CSN deneddyl inh: inhibitors of human CSN-mediated cullin deneddylation. Q92905. Purified CSN, SCF-Nedd8-OG deneddylation, fluorescence polarization. inhibition, % at 12.5 µM. actives 0.38% (n = 360,000);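 active = pattern-corrected inhibition above about 35%, with an unprinted fluorescence ratio check between 0.5 and 1.5, limit read from the data, passing the limit was not always enough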;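 also: 0% = enzyme with substrate and 100% = substrate without enzyme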
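assay system = purified human Csn5 enzyme expressed in HEK293T cells | amount = 0.24 nM enzyme | buffer or medium = Tris/NaCl/DTT buffer, pH 7.5 | reagent = 10 nM SCFSkp2-Nedd8OG | compound = one concentration, 12.5 µM, 0.25% DMSO | times = 90 min reaction at room temperature | signal = FP | read-out basis = % inhibition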
DNMT1 block: blocks human DNA methyltransferase DNMT1; inhibition (reported as % activation of signal), % at 10 µM; P26358; DNMT1 molecular beacon, Hinp1I cleavage, fluorescence; actives 0.83% (n = 360,000); AID 588458; in the data active = inhibition above about 50%
SUMO1 PPI mod: SUMO1-SIM interaction modulation; P63165; SUMO1 binding to a labelled peptide, TR-FRET, 1 h; inhibition, % at 20 µM; actives 0.33% (n = 360,000); AID 602429; in the data active = inhibition above about 37%
Target sequence (P63165 whole entry, looked up): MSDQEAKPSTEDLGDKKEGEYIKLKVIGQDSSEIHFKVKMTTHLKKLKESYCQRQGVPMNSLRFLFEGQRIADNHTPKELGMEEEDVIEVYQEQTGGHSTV
Scp-1 inhibitor: inhibitors of human Scp-1 phosphatase; actives 0.88% (n = 340,000); Q9GZU7; inhibition, % at 20 µM; Recombinant Scp1, phosphopeptide, malachite green phosphate absorbance;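 active = inhibition above about 50% at 20 µM, limit read from the data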;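 also: plate controls were DMSO wells with enzyme for no effect and wells lacking enzyme for full effect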
Target sequence (Q9GZU7 76-261 limits assumed): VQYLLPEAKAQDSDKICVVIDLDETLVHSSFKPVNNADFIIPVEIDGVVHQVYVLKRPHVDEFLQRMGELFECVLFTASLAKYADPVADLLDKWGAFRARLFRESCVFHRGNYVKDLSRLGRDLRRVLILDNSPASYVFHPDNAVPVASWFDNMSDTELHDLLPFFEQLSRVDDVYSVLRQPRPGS
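assay system = SCP-1 phosphatase catalytic domain, residues 76-261 | buffer or medium = 50 mM Tris acetate pH 5.5, 0.005% Tween-20, 10 mM MgCl2 | incubation = enzyme reaction 45 min at room temperature, colour 5 min, stabilisation 30 min | signal = Phosphate-binding colour reagent, absorbance read at 630 nm | measure = % inhibition at 20 µM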
LMPTP inh: LMPTP (human) inhibition | AID 651560 | actives 0.22% (n = 360,000) | recombinant LMPTP-A, OMFP fluorogenic substrate, fluorescence intensity | P24666 | inhibition, % at 20 µM;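 active = compounds that cut the enzyme signal by at least half of the control window in the single-dose screen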;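 also: plate controls were DMSO wells with enzyme plus substrate for no effect and substrate without enzyme for full effect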
Target sequence (P24666 whole entry, looked up): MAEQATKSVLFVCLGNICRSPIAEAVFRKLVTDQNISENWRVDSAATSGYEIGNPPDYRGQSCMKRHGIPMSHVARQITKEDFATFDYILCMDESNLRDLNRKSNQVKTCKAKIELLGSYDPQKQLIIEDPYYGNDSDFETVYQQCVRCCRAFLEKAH
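Test system: LMPTP-A phosphatase enzyme. Amount: LMPTP-A at 0.625 nM final in the reaction. Reagent: OMFP substrate, 400 µM final. Times: 50 min at room temperature. Signal: endpoint fluorescence intensity from OMFP dephosphorylation. Read-out basis: % inhibition. Benchmarks: no-enzyme and uninhibited controls.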
STEP block: inhibitors of human striatal-enriched phosphatase STEP; P54829; recombinant STEP, OMFP fluorogenic substrate, fluorescence; inhibition, % at 20 µM; actives 0.25% (n = 360,000); AID 588621;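 active = inhibition at 20 µM, scaled per plate between control wells, above about 37%, limit read from the data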;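 also: 0% = DMSO with enzyme and substrate and 100% = substrate only without enzyme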
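Material: STEP (striatal-enriched tyrosine phosphatase) enzyme, cell-free; Compound dosing: 20 µM single dose in 1% DMSO; Technique: fluorescence read at 480 nm ex / 540 nm em; Times: reaction 20 min, ambient temperature; Medium: 50 mM Bis-Tris pH 6.0 with 2.5 mM DTT and 0.005% Tween 20; Also added: OMFP at 25 µM.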
DNMT1 inh conf: confirmation of human DNMT1 inhibitors; shares compounds with DNMT1 block; DNMT1 molecular beacon HinP1I cleavage, fluorescence; inhibition, % at 10 µM; actives 8% (n = 2,300); AID 602385;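 active = average inhibition of at least 30% in the single-concentration confirmation test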
DNMT1 interf: counter-screen for DNMT1 inhibitors: spectral interference. actives 1% (n = 2,300). shares compounds with DNMT1 block. activation (fluorescence interference), % at 10 µM. DNMT1 molecular beacon spectral interference counterscreen, fluorescence 485/520;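 active = activation of at least 30% at 10 µM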;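 also: DNMT1 catalytic domain with a HinP1I cleavage step and a FAM/dabcyl DNA beacon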
Numbers without * were called inactive. Hits are enriched below; roughly 2% of the tested compounds scored in any of these assays.

C=CC[n+]1c(/C=C2\C=Cc3cc(C)ccc3N2CC)ccc2ccccc21 was read as CSN deneddyl inh 17.8, DNMT1 block 20.4, SUMO1 PPI mod -14.1, Scp-1 inhibitor 8.9, LMPTP inh 14.2 and STEP block 11.2.
Cc1nn(-c2cccc(Cl)c2)c(Cl)c1/C=N/NC(=O)c1cccs1 was read as CSN deneddyl inh 3.9, DNMT1 block 72.5*, SUMO1 PPI mod 6.2, Scp-1 inhibitor -2.1, LMPTP inh 12.7, STEP block -5.0, DNMT1 inh conf 4.7 and DNMT1 interf -1.0.
Screening CSc1nsc(/C=C/Nc2ccc(C(=O)O)cc2)c1C#N returned CSN deneddyl inh 28.5, DNMT1 block 65.9*, SUMO1 PPI mod 14.0, Scp-1 inhibitor 29.8, LMPTP inh 23.1, STEP block 15.2, DNMT1 inh conf 8.7 and DNMT1 interf 8.8.
For O=S(=O)(c1ccc(Cl)c(C(F)(F)F)c1)N1CCN(CC(O)COc2ccccc2F)CC1 (stereo not drawn) the results were CSN deneddyl inh 1.0, DNMT1 block 6.6, SUMO1 PPI mod 0.7, Scp-1 inhibitor 2.6, LMPTP inh 1.2 and STEP block 1.1.
Screening COc1ccccc1CNC(=O)N/C=C/c1ccc(Cl)cc1 returned CSN deneddyl inh -20.9, DNMT1 block -1.6, SUMO1 PPI mod 0.0, Scp-1 inhibitor -1.1, LMPTP inh 1.2 and STEP block -0.2.
For C=C(C)[C@@H]1CC[C@]2(C(=O)O)CC[C@]3(C)C(CCC4[C@@]5(C)CC[C@H](O)C(C)(C)C5CC[C@]43C)C12 (stereo partly drawn) the results were CSN deneddyl inh 18.6, DNMT1 block 60.1*, SUMO1 PPI mod 2.7, Scp-1 inhibitor -4.0, LMPTP inh -0.1, STEP block 3.6, DNMT1 inh conf -0.8 and DNMT1 interf -15.9.
Screening Cc1ccc(-c2cc(-c3ccccc3O)nc(N/N=C/c3cccnc3)n2)cc1 returned CSN deneddyl inh 0.5, DNMT1 block 51.7*, SUMO1 PPI mod 3.7, Scp-1 inhibitor -3.0, LMPTP inh 2.1, STEP block 1.8, DNMT1 inh conf -0.7 and DNMT1 interf -4.0.
For O=C(Cc1ccc(Cl)cc1)Nc1ccc(NC(=O)c2ccccc2)cc1 the results were CSN deneddyl inh 9.0, DNMT1 block 55.8*, SUMO1 PPI mod 1.3, Scp-1 inhibitor 2.7, LMPTP inh 16.2, STEP block 0.9, DNMT1 inh conf 2.7 and DNMT1 interf 5.8.
Screening Clc1nssc1=Nc1nncs1 returned CSN deneddyl inh -5.3, DNMT1 block -17.1, SUMO1 PPI mod -8.8, Scp-1 inhibitor 2.4, LMPTP inh 33.4 and STEP block 20.2.
`COc1ccc(C2CC(c3ccccc3)=NN2c2ccc(/C=N/NC(=O)c3ccncc3)cc2)cc1` (stereo not drawn) gave CSN deneddyl inh 2.4, DNMT1 block -1.9, SUMO1 PPI mod -2.9, Scp-1 inhibitor -7.2, LMPTP inh 0.9 and STEP block -2.1.
Cc1ccc(C)c(N(Cc2cc3ccc(C)cc3[nH]c2=O)C(=O)c2ccco2)c1 was read as CSN deneddyl inh 6.8, DNMT1 block 141.9*, SUMO1 PPI mod 2.0, Scp-1 inhibitor -4.3, LMPTP inh 0.1, STEP block 1.1, DNMT1 inh conf 2.8 and DNMT1 interf 1.5.
For O=C1/C(=C/c2ccco2)SC(=S)N1CC1CCCO1 (stereo not drawn) the results were CSN deneddyl inh 27.1, DNMT1 block 71.2*, SUMO1 PPI mod 2.0, Scp-1 inhibitor 63.2*, LMPTP inh 32.2, STEP block 47.0*, DNMT1 inh conf 0.7 and DNMT1 interf -0.3.
`CSc1nc(Sc2ccccc2)c2ccccc2n1` gave CSN deneddyl inh -0.1, DNMT1 block 1.0, SUMO1 PPI mod -6.4, Scp-1 inhibitor -1.9, LMPTP inh 2.3 and STEP block 4.7.
COc1ccccc1-c1ccc(/C=C2/C=C(C)OC2=O)o1 was read as CSN deneddyl inh 12.2, DNMT1 block -1.7, SUMO1 PPI mod -4.6, Scp-1 inhibitor -12.2, LMPTP inh 1.9 and STEP block 0.4.
For O=C(O)C1c2ccccc2C(=O)N(Cc2ccc(F)cc2)C1c1ccncc1 (stereo not drawn) the results were CSN deneddyl inh -4.2, DNMT1 block 7.0, SUMO1 PPI mod 0.1, Scp-1 inhibitor 6.3, LMPTP inh -0.9 and STEP block 0.6.
For O=S(=O)(NC1CC(NS(=O)(=O)OCC(Cl)(Cl)Cl)C2CCCCC12)OCC(Cl)(Cl)Cl (stereo not drawn) the results were CSN deneddyl inh -0.3, DNMT1 block -5.1, SUMO1 PPI mod 2.9, Scp-1 inhibitor -8.7, LMPTP inh -5.7 and STEP block -1.2.
For CCN(CC(=O)Nc1c(F)cccc1F)C(=O)C1CCN(S(=O)(=O)c2ccc(C)c(C)c2)CC1 the results were CSN deneddyl inh 1.3, DNMT1 block -0.9, SUMO1 PPI mod -4.4, Scp-1 inhibitor 1.3, LMPTP inh -0.8 and STEP block -0.2.
Screening Cc1ccc(NC(=O)CSc2ncccc2C(=O)Oc2cccc([N+](=O)[O-])c2)cc1Cl returned CSN deneddyl inh -0.1, DNMT1 block 53.0*, SUMO1 PPI mod 6.4, Scp-1 inhibitor 40.8, LMPTP inh 43.7, STEP block 24.0, DNMT1 inh conf 4.2 and DNMT1 interf -0.8.
`Cc1cc(C)n(C(=O)CCCn2cc([N+](=O)[O-])cn2)n1` gave CSN deneddyl inh -0.6, DNMT1 block 1.3, SUMO1 PPI mod -7.6, Scp-1 inhibitor 1.4, LMPTP inh -1.6 and STEP block -1.0.
`COc1ccc(C(=O)COC(=O)c2ccc3c(c2)OCCO3)c(OC)c1` gave CSN deneddyl inh 1.1, DNMT1 block -0.8, SUMO1 PPI mod -5.7, Scp-1 inhibitor 1.2, LMPTP inh 1.5 and STEP block 0.8.
For CCN1CCN(C(=O)c2cc(-c3ccco3)nc3ccccc23)CC1 the results were CSN deneddyl inh 5.8, DNMT1 block 40.0, SUMO1 PPI mod -3.3, Scp-1 inhibitor 30.7, LMPTP inh -0.7 and STEP block -4.5.
`CC(C)n1cc(/C=N/Nc2ccc(Cl)c(C(=O)O)c2)c2ccccc21` gave CSN deneddyl inh 39.6*, DNMT1 block 82.3*, SUMO1 PPI mod 113.6*, LMPTP inh 54.5*, STEP block 91.1*, DNMT1 inh conf 14.2 and DNMT1 interf 2.9.
Screening CC(=O)Nc1ccc2c(=O)n(-c3ccccc3)sc2c1 returned CSN deneddyl inh 0.1, DNMT1 block 3.9, SUMO1 PPI mod 6.5, LMPTP inh -2.6 and STEP block 3.9.
